Source: ChEMBL document CHEMBL1177650, “Synthesis, structural elucidation and in vitro antiparasitic activity against Trypanosoma cruzi and Leishmania chagasi parasites of novel tetrahydro-1-benzazepine derivatives” (Bioorg Med Chem, 2010)

Tests used:
[1] = Cytotoxicity against african green monkey Vero cells after 72 hrs by MTT assay; format: cell-based; settings: chlorocebus sabaeus
Summary of the method: (§1)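 Vero or transformed THP-1 cells incubated with compound (0.3–300 μM) 72 h at 37 °C, 5% CO2; untreated controls. MTT read-out, formazan OD at 580 nm; % cytotoxicity = 100 × (OD control − OD treated)/OD control. CC50/CC90 by sigmoidal regression; triplicates, repeated twice. DMSO stocks 100× concentrated, diluted in medium.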

[2] = Selectivity index, CC50 for human THP1 cells to IC50 for Leishmania chagasi MHOM/BR/74/PP75 amastigotes; format: functional, THP-1
Summary of the method: (§2)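 Selectivity index computed as CC50 in THP-1 cells divided by IC50 against the L. chagasi stage named in the line.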

Leishmania chagasi [3] = experiment: Antileishmanial activity against Leishmania chagasi MHOM/BR/74/PP75 promastigotes after 72 hrs by haemocytometry; format: functional, organism-based; settings: MHOM/BR/74/PP75, 72 h
Summary of the method: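 Late-phase L. chagasi promastigotes, grown at 28 °C in RPMI 1640 with hemin, HEPES and 10% hiSBF, exposed to threefold serial dilutions (0.3–100 μM) for 72 h at 28 °C; untreated controls. Growth inhibition from haemocytometer counts; IC50/IC90 by sigmoidal regression; triplicates, repeated twice.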

Leishmania chagasi [4] = experiment: Antileishmanial activity against Leishmania chagasi MHOM/BR/74/PP75 amastigotes infected in human THP1 cells after 5 days by Giemsa staining; format: functional, organism-based; settings: MHOM/BR/74/PP75, THP-1, 120 h
Summary of the method: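 THP-1 cells (RPMI, 5% hiSBF, 37 °C, 5% CO2) transformed, then infected 24 h with late-phase L. chagasi promastigotes at parasite:cell 10:1. Treated with compound dilutions (top 100 μM) 5 days at 37 °C, 5% CO2, medium changed once after 3 days. Infected cells counted per 300 cells on methanol-fixed Giemsa slides; IC50/IC90 by sigmoidal regression; triplicates, repeated twice.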

[5] = Selectivity index, CC50 for african green monkey Vero cells to IC50 for Trypanosoma cruzi 320I01 epimastigote; format: functional
Summary of the method: (§3)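 Selectivity index computed as CC50 in Vero cells divided by IC50 against the T. cruzi stage named in the line.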

Trypanosoma cruzi [6] = experiment: Antitrypanosomal activity against Trypanosoma cruzi 320I01 amastigotes infected in african green monkey Vero cells after 5 days by Giemsa staining; format: functional, organism-based; settings: 320I01, Vero, 120 h
Summary of the method: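 Vero cells (RPMI, 5% hiSBF, 37 °C, 5% CO2) infected 24 h with tissue-derived T. cruzi trypomastigotes at parasite:cell 10:1. Compound dilutions (top 100 μM) applied 5 days at 37 °C, 5% CO2, medium changed once at day 3. Infected cells scored per 300 cells on methanol-fixed Giemsa preparations; IC50/IC90 by sigmoidal regression; triplicates, two experiments.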

[7] = Cytotoxicity against human THP1 cells after 72 hrs by MTT assay; format: cell-based; settings: THP-1 cells; summary of the method: as §1
[8] = Selectivity index, CC50 for human THP1 cells to IC50 for Leishmania chagasi MHOM/BR/74/PP75 promastigotes; format: functional, THP-1; summary of the method: as §2
Trypanosoma cruzi [9] = experiment: Antitrypanosomal activity against Trypanosoma cruzi 320I01 epimastigotes after 72 hrs by haemocytometry; format: functional, organism-based; settings: 320I01, 72 h
Summary of the method: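 Late-phase T. cruzi epimastigotes cultured in LIT medium with hiFCS at 28 °C; threefold serial dilutions (0.3–100 μM) for 72 h at 28 °C, untreated controls. Parasites counted in a haemocytometer; IC50/IC90 by sigmoidal regression; each concentration in triplicate, two experiments.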

[10] = Selectivity index, CC50 for african green monkey Vero cells to IC50 for Trypanosoma cruzi 320I01 amastigotes; format: functional; summary of the method: as §3

Row | SMILES | IC50 (Leishmania chagasi [3]) [µM] | IC90 (Leishmania chagasi [3]) [µM] | IC50 (Leishmania chagasi [4]) [µM] | IC90 (Leishmania chagasi [4]) [µM] | IC50 (Trypanosoma cruzi [6]) [µM] | IC90 (Trypanosoma cruzi [6]) [µM] | IC50 (Trypanosoma cruzi [9]) [µM] | IC90 (Trypanosoma cruzi [9]) [µM] | CC50 at 72 h [1] [µM] | CC90 at 72 h [1] [µM] | Selectivity Index [2] | Selectivity Index [5] | CC50 at 72 h [7] [µM] | CC90 at 72 h [7] [µM] | Selectivity Index [8] | Selectivity Index [10]
1 | O[C@@H]1Cc2ccccc2N[C@H](c2c(Cl)cccc2Cl)C1 (relative stereo) | > 100 | > 100 | > 100 | > 100 | 69.9 | > 100 | 48.9 | > 100 | > 300 | > 300 | >3 | >6 | > 300 | > 300 | >3 | >4
2 | O[C@@H]1Cc2ccccc2N[C@H](c2c(F)cccc2Cl)C1 (relative stereo) | > 100 | > 100 | > 100 | > 100 | > 100 | > 100 | > 100 | > 100 | > 300 | > 300 | >3 | >3 | > 300 | > 300 | >3 | >3
3 | Cc1ccc([C@@H]2C[C@H](O)Cc3cc(C)ccc3N2)cc1 (relative stereo) | > 100 | > 100 | > 100 | > 100 | 50.5 | > 100 | 6.1 | 35.3 | > 300 | > 300 | >1 | >49 | 172 | > 300 | >1 | >6
4 | Cc1ccc2c(c1)C[C@@H](O)C[C@@H](c1ccccc1Cl)N2 (relative stereo) | 41.3 | 49.4 | > 100 | > 100 | 45.8 | 73.6 | 22.4 | 67.2 | 82.4 | > 300 | >0.85 | 3.67 | 85.2 | > 300 | 2.06 | 1.8
5 | O[C@@H]1Cc2cc(Cl)ccc2N[C@H](c2ccccc2Cl)C1 (relative stereo) | 50.2 | > 100 | > 100 | > 100 | > 100 | > 36.1 | 15.3 | 35.7 | 106 | > 300 | >0.75 | 6.91 | 75.5 | > 300 | 1.5 | >1
6 | O[C@@H]1Cc2cc(Cl)ccc2N[C@H](c2ccccc2F)C1 (relative stereo) | 54.5 | > 100 | > 100 | > 100 | > 38.1 | > 38.1 | 17.3 | 79.9 | 182 | > 300 | >1 | 10.53 | 110 | 273 | 2.02 | >4
7 | O[C@@H]1Cc2ccccc2N[C@H](c2ccccc2Cl)C1 (relative stereo) | 84.4 | > 100 | > 100 | > 100 | > 100 | > 100 | 49.7 | > 100 | > 300 | > 300 | >3 | >6 | > 300 | > 300 | >3 | >3
8 | O[C@@H]1Cc2ccccc2N[C@H](c2ccccc2F)C1 (relative stereo) | > 100 | > 100 | > 100 | > 100 | > 100 | > 100 | 63 | > 100 | > 300 | > 300 | >3 | >4 | > 300 | > 300 | >3 | >3
9 | CC1CS(=O)(=O)CCN1/N=C/c1ccc([N+](=O)[O-])o1 (centres undefined) [NIFURTIMOX] | – | – | – | – | 2.3 | 9.06 | 2.33 | 23.4 | 61.4 | > 300 | – | 26.36 | – | – | – | 26.7

Further lines, with some results ahead:

Row | IC50 (Leishmania chagasi [3]) [µM] | IC90 (Leishmania chagasi [3]) [µM] | IC50 (Leishmania chagasi [4]) [µM] | IC90 (Leishmania chagasi [4]) [µM] | IC50 (Trypanosoma cruzi [6]) [µM] | IC90 (Trypanosoma cruzi [6]) [µM] | IC50 (Trypanosoma cruzi [9]) [µM] | IC90 (Trypanosoma cruzi [9]) [µM] | SMILES | CC50 at 72 h [1] [µM] | CC90 at 72 h [1] [µM] | Selectivity Index [2] | Selectivity Index [5] | CC50 at 72 h [7] [µM] | CC90 at 72 h [7] [µM] | Selectivity Index [8] | Selectivity Index [10]
10 | 39.8 | 78.5 | 73.2 | > 100 | > 34.1 | > 34.1 | 14.5 | 34.8 | O[C@@H]1Cc2cc(Cl)ccc2N[C@H](c2c(F)cccc2Cl)C1 (relative stereo) | 92 | 182 | >1 | 6.36 | 110 | 214 | 2.76 | >2
11 | 14.7 | 30.3 | > 32.5 | > 32.5 | > 32.5 | > 32.5 | 14.8 | 53 | O[C@@H]1Cc2cc(Cl)ccc2N[C@H](c2c(Cl)cccc2Cl)C1 (relative stereo) | 49.9 | 176 | >1 | 3.36 | 59.6 | > 293 | 4.06 | >1
12 | 14.1 | 41 | > 100 | > 100 | > 100 | > 100 | 16.4 | 29.7 | O[C@@H]1Cc2cc(Cl)ccc2N[C@H](c2ccc(Cl)cc2)C1 (relative stereo) | 76.6 | > 300 | >0.49 | 4.65 | 49.2 | > 300 | 3.49 | >0.8
13 | 9.54 | 11.7 | > 94.9 | > 94.9 | > 94.9 | > 94.9 | 27.2 | 54.4 | O[C@@H]1Cc2cc(Cl)ccc2N[C@H](c2ccc(Br)cc2)C1 (relative stereo) | 57.7 | 164 | >1.61 | 2.12 | 153 | 280 | 16.05 | >0.6
14 | 17.1 | 77.7 | > 100 | > 100 | > 100 | > 100 | 45.9 | > 100 | O[C@@H]1Cc2cc(F)ccc2N[C@H](c2ccc(Cl)cc2)C1 (relative stereo) | 194 | > 300 | >1 | 4.21 | 100 | > 300 | 5.86 | >1.9
15 | 0.02 | 0.02 | 0.08 | 0.14 | – | – | – | – | C[C@@H]1[C@H](O)[C@@H](C)/C=C/C=C/C=C/C=C/C=C/C=C/C=C/[C@H](O[C@@H]2O[C@H](C)[C@@H](O)[C@H](N)[C@@H]2O)C[C@@H]2O[C@](O)(C[C@@H](O)C[C@@H](O)[C@H](O)CC[C@@H](O)C[C@@H](O)CC(=O)O[C@H]1C)C[C@H](O)[C@H]2C(=O)O [AMPHOTERICIN B] | – | – | 109.87 | – | 8.79 | 34.9 | 439.5 | –
